We go through two molecules from ChEMBL document CHEMBL1132578, “New peptidic cysteine protease inhibitors derived from the electrophilic alpha-amino acid aziridine-2,3-dicarboxylic acid” (J Med Chem, 1999).

Experiment [1] has as its target Cathepsin B (Bos taurus) (UniProt P07688). Kind of experiment: Evaluated for second-order rate constants for the inactivation of mammalian lysosomal cathepsin B.
The next experiment has as its target calpain I. The experiment can be described thus: Inhibition constant for the non time dependent inhibition of calpain I.
Experiment [2] addresses T1, Papain (Carica papaya) (UniProt P00784).
T1 sequence (whole entry): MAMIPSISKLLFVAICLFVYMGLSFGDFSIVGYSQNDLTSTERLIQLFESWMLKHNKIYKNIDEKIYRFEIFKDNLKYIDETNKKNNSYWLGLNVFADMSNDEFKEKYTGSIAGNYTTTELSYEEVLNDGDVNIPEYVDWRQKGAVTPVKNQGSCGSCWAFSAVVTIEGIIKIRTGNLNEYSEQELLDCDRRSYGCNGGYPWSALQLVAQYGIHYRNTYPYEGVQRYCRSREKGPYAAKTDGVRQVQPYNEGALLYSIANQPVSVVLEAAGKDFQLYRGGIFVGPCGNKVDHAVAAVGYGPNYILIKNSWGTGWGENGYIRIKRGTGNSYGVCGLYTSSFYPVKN
Kind of experiment: Second-order rate constants for the inactivation of papain (vacuolar plant enzyme). In a few lines:
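Papain with L-BAPA (405 nm) in 50 mM phosphate pH 6.5, 5 mM EDTA, 5 mM cysteine, or with Z-Phe-Arg-AMC in phosphate pH 6.5 with DTT, EDTA, Brij 35; 25 °C. kobs at 3–7 inhibitor concentrations, continuous or dilution assay; k2nd = ki/Ki, or from linear kobs vs [I] when unsaturated; substrate-corrected (Km 2.5 mM L-BAPA, 0.09 mM Z-Phe-Arg-AMC).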

Experiment [3] has as its target T2, Pro-cathepsin H (Homo sapiens, UniProt P09668).
T2 sequence (P09668 whole entry): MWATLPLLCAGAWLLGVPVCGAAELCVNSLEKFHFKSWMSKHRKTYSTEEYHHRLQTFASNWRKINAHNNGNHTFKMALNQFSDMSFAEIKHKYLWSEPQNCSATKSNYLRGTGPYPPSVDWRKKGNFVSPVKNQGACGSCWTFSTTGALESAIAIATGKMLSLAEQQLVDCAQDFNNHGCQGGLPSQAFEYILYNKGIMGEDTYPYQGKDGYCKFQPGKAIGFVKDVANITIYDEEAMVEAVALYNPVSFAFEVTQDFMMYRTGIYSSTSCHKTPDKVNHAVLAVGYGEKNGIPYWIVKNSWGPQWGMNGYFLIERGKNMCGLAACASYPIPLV
Kind of experiment: Inhibition constant for the non time dependent inhibition of Cathepsin H; no inhibition.

Experiment [4] deals with Procathepsin L (Homo sapiens) (UniProt P07711). The experiment can be described thus: Evaluated for second-order rate constants for the inactivation of mammalian lysosomal cathepsin L.
Chain of Procathepsin L (Homo sapiens) (P07711 114-333 limits assumed): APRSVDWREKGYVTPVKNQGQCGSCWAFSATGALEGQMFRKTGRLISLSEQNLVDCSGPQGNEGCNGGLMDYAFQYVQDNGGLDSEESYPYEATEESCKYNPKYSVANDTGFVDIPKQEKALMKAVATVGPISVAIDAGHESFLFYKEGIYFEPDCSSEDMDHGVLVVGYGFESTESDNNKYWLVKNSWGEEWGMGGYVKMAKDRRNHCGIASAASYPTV
In experiment [5] the target is T1, Papain (Carica papaya).
In experiment [6] the target is T1, Papain (Carica papaya). Kind of experiment: pH dependency of inhibition of papain without the compound at pH 7.0 mean values from five assays. The procedure, abridged: (§1)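 Papain (0.5 mg/mL) with 1.49 mM L-BAPA, with or without 17 µM inhibitor for 30 min, at pH 5.2–8.0 (citrate pH 4–6, phosphate pH 6–8), 25 °C; nitroanilide release read at 405 nm. Activities are means of five assays; percent inhibition compares inhibited and uninhibited activity.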

The target of experiment [7] is T1, Papain (Carica papaya). The source holds these as a separate data set.
Experiment [8] concerns the target T1, Papain (Carica papaya). Kind of experiment: pH dependency of inhibition of papain without the compound at pH 6.0 mean values from five assays. The procedure, abridged: as §1
The target of experiment [9] is T1, Papain (Carica papaya). Kind of experiment: pH dependency of inhibition of papain without the compound at pH 6.5 mean values from five assays. The procedure, abridged:
as §1

In experiment [10] the target is T1, Papain (Carica papaya). Kind of experiment: pH dependency of inhibition of papain with the compound at pH 7.0 [I] = 17 uM, incubation time = 30 minutes, [S] = 1.49 mM L-BAPA, [E] = 0.5 mg m/L. The procedure, abridged:
as §1

Experiment [11] addresses T1, Papain (Carica papaya). Kind of experiment: Percent inhibition of papain by the compound at pH 7.0. The settings on record: concentration not given here. The procedure, abridged: as §1
The target of experiment [12] is T1, Papain (Carica papaya). Kind of experiment: Percent inhibition of papain by the compound at pH 6.5. The settings on record: concentration not given here. In a few lines: as §1
The target in experiment [13] is Procathepsin L (Homo sapiens) (UniProt P07711). The settings on record: Paramecium tetraurelia.
In experiment [14] the target is T1, Papain (Carica papaya). Kind of experiment: Percent inhibition of papain by the compound at pH 6.0. Conditions: concentration not given here; call rule not given here. In a few lines: as §1
Experiment [15] addresses T1, Papain (Carica papaya). The experiment can be described thus: Percent inhibition of papain by the compound at pH 5.2. Conditions: concentration not given here. In a few lines: as §1
For experiment [16], the target named is T1, Papain (Carica papaya). Kind of experiment: pH dependency of inhibition of papain without the compound at pH 8.0 mean values from five assays. In a few lines:
as §1

The target in experiment [17] is T3, Calpain-1 catalytic subunit (Homo sapiens, UniProt P07384).
T3 sequence (P07384 whole entry): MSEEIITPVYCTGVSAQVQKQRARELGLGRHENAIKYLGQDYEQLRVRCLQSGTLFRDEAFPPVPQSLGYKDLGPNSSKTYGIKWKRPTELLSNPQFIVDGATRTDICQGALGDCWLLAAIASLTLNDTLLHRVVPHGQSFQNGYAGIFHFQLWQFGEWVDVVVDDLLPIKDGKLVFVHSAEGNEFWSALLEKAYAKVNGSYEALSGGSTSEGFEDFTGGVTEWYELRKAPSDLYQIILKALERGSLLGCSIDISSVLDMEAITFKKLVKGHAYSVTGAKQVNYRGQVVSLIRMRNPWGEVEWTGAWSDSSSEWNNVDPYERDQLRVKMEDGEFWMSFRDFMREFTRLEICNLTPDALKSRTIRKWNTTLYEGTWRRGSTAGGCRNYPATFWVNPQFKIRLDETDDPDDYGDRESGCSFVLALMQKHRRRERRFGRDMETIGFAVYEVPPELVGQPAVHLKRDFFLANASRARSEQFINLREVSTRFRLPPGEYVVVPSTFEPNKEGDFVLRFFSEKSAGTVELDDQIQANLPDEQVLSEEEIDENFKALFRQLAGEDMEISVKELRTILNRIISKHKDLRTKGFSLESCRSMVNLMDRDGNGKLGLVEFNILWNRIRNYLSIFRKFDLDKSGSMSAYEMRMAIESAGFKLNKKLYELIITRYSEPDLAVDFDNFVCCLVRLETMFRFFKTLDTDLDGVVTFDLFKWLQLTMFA
Kind of experiment: Compound was evaluated for inhibition constant for the non-time dependent inhibition of Calpain 1; no inhibition. Also on record: species or system Sus scrofa.

The target of experiment [18] is T1, Papain (Carica papaya). Kind of experiment: pH dependency of inhibition of papain with the compound at pH 6.0 [I] = 17 uM, incubation time = 30 minutes, [S] = 1.49 mM L-BAPA, [E] = 0.5 mg m/L. In a few lines: as §1
Experiment [19] addresses T1, Papain (Carica papaya). The experiment can be described thus: pH dependency of inhibition of papain without the compound at pH 5.2 mean values from five assays. The procedure, abridged:
as §1

Experiment [20] deals with T1, Papain (Carica papaya). Kind of experiment: Percent inhibition of papain by the compound at pH 8.0. Conditions: concentration not given here. In a few lines:
as §1

The target in experiment [21] is T1, Papain (Carica papaya). This is another data set of the same source.
Experiment [22] deals with T1, Papain (Carica papaya). Kind of experiment: pH dependency of inhibition of papain with the compound at pH 5.2 [I] = 17 uM, incubation time = 30 minutes, [S] = 1.49 mM L-BAPA, [E] = 0.5 mg m/L. In a few lines: as §1
The target of experiment [23] is T1, Papain (Carica papaya). The experiment can be described thus: pH dependency of inhibition of papain with the compound at pH 8.0 [I] = 17 uM, incubation time = 30 minutes, [S] = 1.49 mM L-BAPA, [E] = 0.5 mg m/L. The procedure, abridged:
as §1

Experiment [24] has as its target T1, Papain (Carica papaya). This is another data set of the same source.
Experiment [25] deals with Cathepsin B (Bos taurus) (UniProt P07688).
In experiment [26] the target is T2, Pro-cathepsin H. The experiment can be described thus: Compound was evaluated for inhibition constant for the non-time dependent inhibition of Cathepsin H.
Experiment [27] deals with T1, Papain (Carica papaya). The experiment can be described thus: pH dependency of inhibition of papain with the compound at pH 6.5 [I] = 17 uM, incubation time = 30 minutes, [S] = 1.49 mM L-BAPA, [E] = 0.5 mg m/L. In a few lines: as §1

The structures appear in SMILES notation.

Regarding `CCOC(=O)[C@@H]1[C@@H](C(=O)OCC)N1C(=O)[C@H](C)NC(=O)OCc1ccccc1`, the ki/Ki was 1.12 M⁻¹ s⁻¹ at Cathepsin B (Bos taurus) [1], 1.22 M⁻¹ s⁻¹ at Papain (Carica papaya) [2] and 5.08 M⁻¹ s⁻¹ in experiment [4]. The Ki was 160 µM at calpain I and “Not Active” at Pro-cathepsin H [3].
`CCOC(=O)[C@@H]1[C@@H](C(=O)OCC)N1C(=O)[C@H](Cc1ccccc1)NC(=O)OC(C)(C)C`: the ki/Ki at Papain (Carica papaya) [5] stood at 6.8 M⁻¹ s⁻¹; at Papain (Carica papaya) [7], 7.07 M⁻¹ s⁻¹; in [13] it was 1.08 M⁻¹ s⁻¹; at Papain (Carica papaya) [21], 1.2 M⁻¹ s⁻¹; at Papain (Carica papaya) [24], 6.83 M⁻¹ s⁻¹; on Cathepsin B (Bos taurus) [25], 2.08 M⁻¹ s⁻¹. For the same molecule, the Activity at Papain (Carica papaya) [6] is 7.33 mU/mL; at Papain (Carica papaya) [8], 7.33 mU/mL; on Papain (Carica papaya) [9], 7.38 mU/mL; on Papain (Carica papaya) [10] it was 0.75 mU/mL; at Papain (Carica papaya) [16], 7.31 mU/mL; on Papain (Carica papaya) [18], 1.38 mU/mL. The Activity at Papain (Carica papaya) [19] came to 6.54 mU/mL; on Papain (Carica papaya) [22], 1.86 mU/mL; on Papain (Carica papaya) [23] it was 0.75 mU/mL; on Papain (Carica papaya) [27], 0.98 mU/mL. Further, the inhibition against Papain (Carica papaya) [11] amounted to 89.8%; on Papain (Carica papaya) [12] it was 86.7%; against Papain (Carica papaya) [14] it was 81.1%; at Papain (Carica papaya) [15], 71.6%; on Papain (Carica papaya) [20], 89.7%. Further, the Ki result is “Not Active” in [17] and 210 µM at Pro-cathepsin H [26].
